Laboratory results from ChEMBL document CHEMBL1137814, “Bitungolides A-F, new polyketides from the Indonesian sponge Theonella cf. swinhoei” (J Nat Prod, 2002).
Activity calls are given as the source filed them. No cut-off for these calls is given here.

How the values were obtained:
brain [1] = assay: Induction of microtubule assembly in bovine brain cells by turbidimetric assay; type: cell-based; conditions: Bos taurus
Outline: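 Turbidity assay: microtubule protein at 2.0 mg/mL in Mes buffer incubated at 37 °C. Absorbance at 350 nm followed over time.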

brain [2] = assay: Induction of actin assembly in bovine brain cells by turbidimetric assay; type: cell-based; conditions: Bos taurus
[3] = Cytotoxicity against rat 3Y1 cells at 10 ug/ml by flow cytometry; type: cell-based
Outline: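 Rat normal fibroblast 3Y1 cells grown in Dulbecco's modified MEM with 10% fetal calf serum, humidified 5% CO2. Cell-cycle progression after treatment assessed by flow cytometry.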

Homo sapiens = species on record: Homo sapiens; assay: Inhibition of PP2A from human red blood cells
Outline: (§1)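 PP1 (rabbit skeletal muscle) and PP2A (human red blood cells), commercial enzymes. In vitro assays run in duplicate. Compounds tested at 10 µg/mL, with tautomycin at 30 ng/mL as reference.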

Oryctolagus cuniculus = species on record: Oryctolagus cuniculus; assay: Inhibition of rabbit muscle PP1; outline: as §1
[4] = Inhibition of PTP-S2
Outline: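 PTP-S2 overexpressed in E. coli BL21(DE3). Phosphatase assays run in triplicate. Compounds tested at 10 µg/mL, with tautomycin at 30 ng/mL as reference.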

3Y1 cell line = assay: Induction of morphological changes in rat 3Y1 cells by indirect immunofluorescence technique; type: functional, cell-based
Outline: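 3Y1 rat fibroblasts cultured in DMEM plus 10% fetal calf serum under humidified 5% CO2. Cytoskeletal changes after treatment visualized by indirect immunofluorescence microscopy.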

[5] = target: Dual specificity protein phosphatase 3 (Homo sapiens) (UniProt P51452); assay: Inhibition of VHR expressed in Escherichia coli BL21([…])
Outline: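 VHR dual-specificity phosphatase overexpressed in E. coli BL21(DE3). Assays run in triplicate. Compounds tested at 100 µg/mL (some at 30 µg/mL). References were tautomycin at 30 ng/mL and RK-682 at 10 µg/mL.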

Dual specificity protein phosphatase 3 (Homo sapiens), sequence (P51452 whole entry, looked up): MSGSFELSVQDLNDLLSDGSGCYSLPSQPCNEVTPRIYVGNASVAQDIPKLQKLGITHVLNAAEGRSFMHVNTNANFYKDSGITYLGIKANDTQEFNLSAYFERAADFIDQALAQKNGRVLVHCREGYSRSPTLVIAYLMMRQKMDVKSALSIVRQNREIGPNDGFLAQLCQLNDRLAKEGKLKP

| SMILES | Activity (brain [1]) | Activity (brain [2]) | Activity [3] | Activity (Homo sapiens) | Activity (Oryctolagus cuniculus) | Activity [4] | Activity (3Y1 cell line) | Activity [5] |
| --- | --- | --- | --- | --- | --- | --- | --- | --- |
| CC[C@@H]1C=CC(=O)O[C@@H]1[C@H](C)C[C@@H](C)[C@@H](O)C[C@H](O)/C=C\C=C/c1cccc(O)c1Cl [BITUNGOLIDE A] | inactive | inactive | Active | inactive | inactive | inactive | inactive | inactive |
| CC[C@@H]1C=CC(=O)O[C@@H]1[C@H](C)C[C@@H](C)[C@@H](O)C[C@H](O)/C=C/C=C/c1cccc(O)c1Cl [BITUNGOLIDE B] | inactive | inactive | Active | inactive | inactive | inactive | inactive | inactive |
| CC[C@@H]1C=CC(=O)O[C@@H]1[C@H](C)C[C@@H](C)[C@@H](O)C[C@H](O)/C=C\C=C\c1cccc(O)c1Cl [BITUNGOLIDE C] | inactive | inactive | Active | inactive | inactive | inactive | inactive | inactive |
| CC[C@@H]1C=CC(=O)O[C@@H]1[C@H](C)C[C@@H](C)[C@@H](O)C[C@H](O)/C=C/C=C\c1cccc(O)c1Cl [BITUNGOLIDE D] | inactive | inactive | Active | inactive | inactive | inactive | inactive | inactive |
| CC[C@@H]1C=CC(=O)O[C@@H]1[C@H](C)C[C@@H](C)[C@@H](O)C[C@H](O)/C=C/C=C/c1ccccc1 [BITUNGOLIDE E] | inactive | inactive | Active | inactive | inactive | inactive | inactive | inactive |
| CC[C@@H]1C=CC(=O)O[C@@H]1[C@H](C)CC[C@@H](O)C[C@H](O)/C=C/C=C/c1ccccc1 [BITUNGOLIDE F] | inactive | inactive | Active | inactive | inactive | inactive | inactive | inactive |
